ChEMBL document CHEMBL5528045, “Discovery of Orally Bioavailable FmlH Lectin Antagonists as Treatment for Urinary Tract Infections” (J Med Chem, 2024)
Blank lines part the entries; values can stand above or below the molecule they belong to.

Experiments:
FmlH (Escherichia coli) = experiment: Inhibition of C-terminal 6His-tagged biotinylated FmIH (Escherichia coli CFT073) expressed in Escherichia coli C600 cells incubated for 1 hr
[1] = Half life in mouse at 10 mg/kg, po by LC-MS/MS method; type: ADME, organism-based; conditions: in vivo
Method in brief: (§1)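 Single dose in mice, given 3 mg/kg intravenously or 10 mg/kg orally. Plasma was followed over 8 h, and the mean plasma concentration-time profile was used. Oral bioavailability (%F) was calculated from the IV and PO exposures.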

[2] = Clearance in mouse at 3 mg/kg, iv by LC-MS/MS method; type: ADME, organism-based; conditions: in vivo
Method in brief: as §1

[3] = Oral bioavailability in mouse at 10 mg/kg by LC-MS/MS method; type: ADME, organism-based; conditions: in vivo
Method in brief: as §1

[4] = Initial plasma concentration in mouse at 3 mg/kg, iv by LC-MS/MS method; type: ADME, organism-based
Method in brief: as §1

[5] = Half-life in mouse at 3 mg/kg, iv by LC-MS/MS method; type: ADME, organism-based; conditions: in vivo
Method in brief: as §1

[6] = AUC(0 to last) in mouse at 10 mg/kg, po by LC-MS/MS method; type: ADME, organism-based; conditions: in vivo
Method in brief: as §1

[7] = MRT(0 to last) in mouse at 10 mg/kg, po by LC-MS/MS method; type: ADME, organism-based; conditions: in vivo
Method in brief: as §1

[8] = MRT(0 to infinity) in mouse at 10 mg/kg, po by LC-MS/MS method; type: ADME, organism-based; conditions: in vivo
Method in brief: as §1

[9] = AUCextra in mouse at 3 mg/kg, iv by LC-MS/MS method; type: ADME, organism-based; conditions: in vivo
Method in brief: as §1

[10] = Cmax in mouse at 10 mg/kg, po by LC-MS/MS method; type: ADME, organism-based; conditions: in vivo
Method in brief: as §1

[11] = AUC(0 to infinity) in mouse at 10 mg/kg, po by LC-MS/MS method; type: ADME, organism-based; conditions: in vivo
Method in brief: as §1

[12] = AUC(0 to last) in mouse at 3 mg/kg, iv by LC-MS/MS method; type: ADME, organism-based; conditions: in vivo
Method in brief: as §1

[13] = Tmax in mouse at 10 mg/kg, po by LC-MS/MS method; type: ADME, organism-based; conditions: in vivo
Method in brief: as §1

[14] = Tlast in mouse at 3 mg/kg, iv by LC-MS/MS method; type: ADME, organism-based; conditions: in vivo
Method in brief: as §1

[15] = AUCinfinity in mouse at 3 mg/kg, iv by LC-MS/MS method; type: ADME, organism-based; conditions: in vivo
Method in brief: as §1

[16] = AUMCextra in mouse at 3 mg/kg, iv by LC-MS/MS method; type: ADME, organism-based; conditions: in vivo
Method in brief: as §1

[17] = AUCextra in mouse at 10 mg/kg, po by LC-MS/MS method; type: ADME, organism-based; conditions: in vivo
Method in brief: as §1

[18] = Mean residence time(0 to last) in mouse at 3 mg/kg, iv by LC-MS/MS method; type: ADME, organism-based; conditions: in vivo
Method in brief: as §1

[19] = AUMCextra in mouse at 10 mg/kg, po by LC-MS/MS method; type: ADME, organism-based; conditions: in vivo
Method in brief: as §1

[20] = Volume of distribution at steady state in mouse at 3 mg/kg, iv by LC-MS/MS method; type: ADME, organism-based; conditions: in vivo, read-out: Vdss
Method in brief: as §1

[21] = Mean residence time(0 to infinity) in mouse at 3 mg/kg, iv by LC-MS/MS method; type: ADME, organism-based; conditions: in vivo
Method in brief: as §1

[22] = Tlast in mouse at 10 mg/kg, po by LC-MS/MS method; type: ADME, organism-based; conditions: in vivo
Method in brief: as §1

[23] = Drug concentration in mouse urine at 20 mg/kg, po measured at 24 hrs by HPLC-MS/MS analysis; type: ADME, organism-based; conditions: read-out: Ct
Method in brief: (§2)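 9-week-old C3H/HeN mice, n=5 per dose group, were dosed once by oral gavage. The compound was in 1% methyl cellulose, vortexed, sonicated 20 min, warmed at 50 °C for 10 min and vortexed again just before dosing. Mean urine concentration is reported.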

[24] = Drug concentration in mouse urine at 2 mg/kg, po measured at 24 hrs by HPLC-MS/MS analysis; type: ADME, organism-based; conditions: read-out: Ct
Method in brief: as §2

Structure (SMILES): CC(=O)N[C@H]1[C@H](Oc2cccc(C(F)(F)F)c2-c2cccc(NS(C)(=O)=O)c2)O[C@H](CO)[C@H](O)[C@@H]1O
IC50 (FmlH (Escherichia coli)): 35 nM

Structure (SMILES): CC(=O)N[C@H]1[C@H](Oc2ccccc2-c2cccc(NS(C)(=O)=O)c2)O[C@H](CO)[C@H](O)[C@@H]1O
IC50 (FmlH (Escherichia coli)): 230 nM

Structure (SMILES): CS(=O)(=O)Nc1cccc(-c2ccccc2O[C@@H]2O[C@H](CO)[C@H](O)[C@H](O)[C@H]2O)c1
IC50 (FmlH (Escherichia coli)): 1600 nM

IC50 (FmlH (Escherichia coli)): > 50000 nM
Structure (SMILES): CS(=O)(=O)Nc1cccc(-c2ccccc2C[C@@H]2O[C@H](CO)[C@H](O)[C@H](O)[C@H]2[N+](=O)[O-])c1

Structure (SMILES): CC(=O)N[C@H]1[C@H](Oc2cccc(C(F)(F)F)c2-c2ccc(F)c(NS(C)(=O)=O)c2)O[C@H](CO)[C@H](O)[C@@H]1O
IC50 (FmlH (Escherichia coli)): 890 nM

Structure (SMILES): CC(=O)N[C@H]1[C@H](Oc2cccc(C(F)(F)F)c2-c2cc(F)cc(C#N)c2)O[C@H](CO)[C@H](O)[C@@H]1O
IC50 (FmlH (Escherichia coli)): 2000 nM

Structure (SMILES): CC(=O)N[C@H]1[C@H](Oc2cccc(C(F)(F)F)c2-c2cccc(F)c2)O[C@H](CO)[C@H](O)[C@@H]1O
IC50 (FmlH (Escherichia coli)): 480 nM

Structure (SMILES): CC(=O)N[C@H]1[C@H](Oc2cccc(C(F)(F)F)c2-c2cccc(F)c2F)O[C@H](CO)[C@H](O)[C@@H]1O
IC50 (FmlH (Escherichia coli)): 590 nM

Structure (SMILES): CC(=O)N[C@H]1[C@H](Oc2cccc(C(F)(F)F)c2-c2ccc(F)c(F)c2F)O[C@H](CO)[C@H](O)[C@@H]1O
IC50 (FmlH (Escherichia coli)): 700 nM

Structure (SMILES): CC(=O)N[C@H]1[C@H](Oc2cccc(C(F)(F)F)c2-c2cccc(C(=O)NS(C)(=O)=O)c2)O[C@H](CO)[C@H](O)[C@@H]1O
IC50 (FmlH (Escherichia coli)): 310 nM

Structure (SMILES): CS(=O)(=O)Nc1cccc(-c2ccccc2C[C@@H]2O[C@H](CO)[C@H](O)[C@H](O)[C@H]2O)c1
IC50 (FmlH (Escherichia coli)): 15000 nM

Structure (SMILES): CC(=O)N[C@@H]1[C@@H](O)[C@@H](O)[C@@H](CO)O[C@H]1C(=O)Nc1ccccc1-c1cccc(NS(C)(=O)=O)c1
IC50 (FmlH (Escherichia coli)): 6900 nM

Structure (SMILES): CC(=O)N[C@H]1[C@H](Oc2cccc(C(F)(F)F)c2-c2cc(F)cc(C(F)(F)F)c2)O[C@H](CO)[C@H](O)[C@@H]1O
IC50 (FmlH (Escherichia coli)): 9000 nM

Structure (SMILES): CC(=O)N[C@@H]1[C@@H](O)[C@@H](O)[C@@H](CO)O[C@H]1Cc1ccccc1-c1cccc(NS(C)(=O)=O)c1
IC50 (FmlH (Escherichia coli)): 15000 nM

Structure (SMILES): CC(=O)N[C@H]1[C@H](Oc2cccc(C(F)(F)F)c2-c2ccc(F)c(NS(=O)(=O)c3ccccc3)c2)O[C@H](CO)[C@H](O)[C@@H]1O
IC50 (FmlH (Escherichia coli)): 190 nM

Structure (SMILES): CC(=O)N[C@H]1[C@H](Oc2cccc(C(F)(F)F)c2-c2ccc3ccn(S(C)(=O)=O)c3c2)O[C@H](CO)[C@H](O)[C@@H]1O
IC50 (FmlH (Escherichia coli)): 600 nM

Structure (SMILES): CC(=O)N[C@H]1[C@H](Oc2cccc(C(F)(F)F)c2-c2cc(F)cc(F)c2)O[C@H](CO)[C@H](O)[C@@H]1O
IC50 (FmlH (Escherichia coli)): 6000 nM

Structure (SMILES): CC(=O)N[C@H]1[C@H](Oc2cccc(C(F)(F)F)c2-c2cc(C#N)cc(C(F)(F)F)c2)O[C@H](CO)[C@H](O)[C@@H]1O
IC50 (FmlH (Escherichia coli)): 6000 nM

Structure (SMILES): CC(=O)N[C@H]1[C@H](Oc2cccc(C(F)(F)F)c2-c2ccc(F)cc2F)O[C@H](CO)[C@H](O)[C@@H]1O
IC50 (FmlH (Escherichia coli)): 320 nM

Structure (SMILES): CC(=O)N[C@H]1[C@H](Oc2cccc(C(F)(F)F)c2-c2cccc(CC#N)c2)O[C@H](CO)[C@H](O)[C@@H]1O
IC50 (FmlH (Escherichia coli)): 800 nM

Structure (SMILES): CC(=O)N[C@H]1[C@H](Oc2cccc(C(F)(F)F)c2-c2ccc(F)c(F)c2)O[C@H](CO)[C@H](O)[C@@H]1O
half-life [1]: 1.8 h
clearance [2]: 28 mL/min/kg
bioavailability [3]: 30.7%
C0 [4]: 3190 ng/mL
half-life [5]: 1.26 h
AUC(0-t) [6]: 1830 ng·h/mL
MRT last [7]: 3.53 h
MRT inf [8]: 3.67 h
%AUCextra [9]: 1.07%
Cmax [10]: 472 ng/mL
AUC(0-inf) [11]: 1860 ng·h/mL
AUC(0-t) [12]: 1790 ng·h/mL
Tmax [13]: 2.64 h
Tlast [14]: 8 h
AUC(0-inf) [15]: 1810 ng·h/mL
AUMC [16]: 7.31%
%AUCextra [17]: 1.64%
MRT last [18]: 1.34 h
IC50 (FmlH (Escherichia coli)): 240 nM
AUMC [19]: 5.96%
Vd [20]: 2.39 L/kg
MRT inf [21]: 1.43 h

Structure (SMILES): CC(=O)N[C@H]1[C@H](Oc2cccc(C(F)(F)F)c2-c2cccc(CS(C)(=O)=O)c2)O[C@H](CO)[C@H](O)[C@@H]1O
IC50 (FmlH (Escherichia coli)): 450 nM

Structure (SMILES): CS(=O)(=O)Nc1cccc(-c2ccccc2C[C@@H]2O[C@H](CO)[C@H](O)[C@H](O)[C@H]2F)c1
IC50 (FmlH (Escherichia coli)): 7300 nM

Structure (SMILES): CC(=O)N[C@H]1[C@H](Oc2cccc(C(F)(F)F)c2-c2cccc(N(C)S(=O)(=O)O)c2)O[C@H](CO)[C@H](O)[C@@H]1O
IC50 (FmlH (Escherichia coli)): 2000 nM

Structure (SMILES): CC(=O)N[C@H]1[C@H](Oc2cccc(C(F)(F)F)c2-c2ccccc2F)O[C@H](CO)[C@H](O)[C@@H]1O
IC50 (FmlH (Escherichia coli)): 710 nM

Structure (SMILES): COc1cc(F)cc(-c2c(O[C@@H]3O[C@H](CO)[C@H](O)[C@H](O)[C@H]3NC(C)=O)cccc2C(F)(F)F)c1
IC50 (FmlH (Escherichia coli)): 6000 nM

Structure (SMILES): CC(=O)N[C@H]1[C@H](Oc2cccc(C(F)(F)F)c2-c2ccc(F)cc2)O[C@H](CO)[C@H](O)[C@@H]1O
half-life [1]: 1.92 h
clearance [2]: 13.6 mL/min/kg
bioavailability [3]: 52.7%
C0 [4]: 4430 ng/mL
half-life [5]: 1.47 h
AUC(0-t) [6]: 6070 ng·h/mL
MRT last [7]: 3.18 h
MRT inf [8]: 3.75 h
%AUCextra [9]: 1.9%
Cmax [10]: 1480 ng/mL
Tlast [22]: 8 h
AUC(0-inf) [11]: 6560 ng·h/mL
concentration at 24 h [23]: 66.3 ng/mL
AUC(0-t) [12]: 3660 ng·h/mL
Tmax [13]: 2 h
Tlast [14]: 8 h
AUC(0-inf) [15]: 3740 ng·h/mL
AUMC [16]: 10.8%
concentration at 24 h [24]: 15.8 ng/mL
%AUCextra [17]: 7.55%
MRT last [18]: 1.59 h
IC50 (FmlH (Escherichia coli)): 190 nM
AUMC [19]: 21.6%
Vd [20]: 1.42 L/kg
MRT inf [21]: 1.75 h

Structure (SMILES): COc1cc(-c2c(O[C@@H]3O[C@H](CO)[C@H](O)[C@H](O)[C@H]3NC(C)=O)cccc2C(F)(F)F)cc(C(F)(F)F)c1
IC50 (FmlH (Escherichia coli)): 18000 nM
